# High-throughput results as filed in PubChem BioAssay.
# An excerpt weighted towards active compounds, which were near 1.1% of everything screened.
# MT1-MMP txn act – activates MT1-MMP transcription; hit rate 0.16% among 86,000; HT1080 MT1-MMP promoter luciferase reporter, luminescence, overnight; hits give high values; activation factor at 10 µM;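 active = activation factor of at least 2 for MT1-MMP transcription at 10 µM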
# Her2 expr inh – Her2 kinase expression inhibition. P04626. SKBR-3 HER2 protein level, AlphaScreen, 18-24 h; hits give low values. HER2 level % of control, % at 10 µM. hit rate 0.69% among 65,000;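 active = HER2 level under 5% of the carrier-only control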;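 note: 100% = DMSO carrier and 0% = 500 nM PU-H71 HSP90 inhibitor; lower value means stronger loss of Her2 protein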
# Target sequence (P04626 whole entry, looked up): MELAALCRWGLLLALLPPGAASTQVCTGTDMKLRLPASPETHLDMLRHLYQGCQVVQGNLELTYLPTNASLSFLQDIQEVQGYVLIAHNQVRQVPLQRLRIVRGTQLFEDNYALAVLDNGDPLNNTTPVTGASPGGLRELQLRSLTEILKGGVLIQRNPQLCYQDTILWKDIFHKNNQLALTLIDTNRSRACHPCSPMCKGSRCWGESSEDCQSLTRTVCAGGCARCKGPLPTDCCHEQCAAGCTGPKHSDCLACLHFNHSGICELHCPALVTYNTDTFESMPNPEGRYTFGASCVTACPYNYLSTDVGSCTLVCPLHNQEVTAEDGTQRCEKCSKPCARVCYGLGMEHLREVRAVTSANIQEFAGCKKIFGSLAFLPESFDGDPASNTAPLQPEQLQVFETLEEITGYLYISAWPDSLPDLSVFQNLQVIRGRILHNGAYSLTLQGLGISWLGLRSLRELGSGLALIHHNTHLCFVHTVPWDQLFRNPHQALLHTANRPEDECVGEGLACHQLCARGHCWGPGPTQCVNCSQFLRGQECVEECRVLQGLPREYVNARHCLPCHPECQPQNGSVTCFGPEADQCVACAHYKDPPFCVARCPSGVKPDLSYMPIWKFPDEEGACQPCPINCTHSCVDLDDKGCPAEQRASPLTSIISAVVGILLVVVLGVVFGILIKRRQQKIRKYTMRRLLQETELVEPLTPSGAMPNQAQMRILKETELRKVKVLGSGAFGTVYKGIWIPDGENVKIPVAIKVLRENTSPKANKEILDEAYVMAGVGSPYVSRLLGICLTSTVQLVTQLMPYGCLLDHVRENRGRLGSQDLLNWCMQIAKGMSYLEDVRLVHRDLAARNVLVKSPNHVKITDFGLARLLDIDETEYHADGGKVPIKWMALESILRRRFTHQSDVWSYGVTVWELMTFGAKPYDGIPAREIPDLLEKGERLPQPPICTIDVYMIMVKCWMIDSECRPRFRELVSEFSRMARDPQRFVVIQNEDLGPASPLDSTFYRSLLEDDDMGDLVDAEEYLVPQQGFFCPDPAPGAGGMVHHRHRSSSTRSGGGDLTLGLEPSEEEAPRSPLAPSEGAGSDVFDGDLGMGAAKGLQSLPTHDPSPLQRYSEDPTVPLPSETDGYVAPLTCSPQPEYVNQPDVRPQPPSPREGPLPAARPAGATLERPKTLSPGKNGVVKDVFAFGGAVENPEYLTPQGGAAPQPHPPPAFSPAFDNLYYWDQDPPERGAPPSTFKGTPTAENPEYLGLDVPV
# HEK293 NFkB inh – lowers PMA/ionomycin-induced NF-kB signal in HEK293 cells; HEK-293 NF-kB luciferase reporter, luminescence; inhibition, % at 3 µM; hit rate 0.21% among 62,000;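 active = inhibition above the mean of all tested compounds plus 3 SD, cut at about 40% in these data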;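 note: 0% = stimulated DMSO wells and 100% = 10 µM reference inhibitor 5653914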
#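 System – HEK-293 cells with stable firefly luciferase reporter driven by four HIV NF-kB elements · Doses – one dose, 3 µM · Schedule – 1 h compound pre-incubation, 16 h PMA/ionomycin at 37 °C · Technique – luminescence from luciferase substrate reagent · Measure – percent inhibition normalized per plate to DMSO and reference-inhibitor controls · Replicates – tested once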
# AP ELISA ortho – orthogonal test for alternative complement pathway inhibitors; Human serum alternative complement pathway, LPS-coated ELISA, C3 deposition; tested in compound mixtures; hit rate 0.08% among 62,000; inhibition, % at 5 µM;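 active = inhibition above 30% in each of the two pooled mixtures holding the compound, so the lower value exceeds 30%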;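 note: 0% = serum in Mg-EGTA without compound and 100% = EDTA serum blank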
#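 Medium: diluted human serum in Mg2+-EGTA GVB++. Assay system: human serum complement alternative pathway, C3 deposition onto LPS. Also added: Plate-bound LPS. Technique: Anti-C3 ELISA, OD 450 nm. Measure: percent inhibition. Incubation: 1 h at 37 °C. Dosing: 5 µM each compound, pools of ten, 50 µM per pool.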
# JNK3 inh – blocks human JNK3 kinase activity | hit rate 0.61% among 60,000 | purified JNK3 kinase activity, HTS | inhibition, % at 8 µM | P53779; in the data active = inhibition above about 17%;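 note: 0% = DMSO and 100% = reference inhibitor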
# * = called active by the depositor; . = not tested or not shown.
SMILES,MT1-MMP txn act,Her2 expr inh,HEK293 NFkB inh,AP ELISA ortho,JNK3 inh
CCOc1ccc(NC(=O)C2CC(=O)N(CC)C(=Nc3ccc4c(c3)OCO4)S2)cc1 (configuration not stated),1.1,50,12,1,-9
Nc1nnnn1/N=C/c1cc(Cl)cc(Cl)c1OCc1ccc(Cl)cc1Cl,1.3,.,.,.,.
COc1cc(C2NC(=O)NC(C)=C2C(=O)OCc2ccccc2)ccc1O (configuration not stated),1.1,121,0,17,20*
Cc1cc(C)nc(-n2nc(C)c(Sc3ccc(F)cc3)c2N)n1,1.7,65,-6,1,-3
CCCn1c(=O)n(C)c(=O)c2c(SCc3cc(C(C)=O)ccc3OCC)nc(C3CC3)nc21,1.1,73,15,2,.
CCOc1ccccc1N(CC(=O)N1CCOCC1)S(=O)(=O)c1ccccc1,1.2,-21*,5,2,1
O=C(CSc1nc2cc(Cl)ccc2s1)c1ccco1,1.4,-1.4*,8,14,.
O=C(Nc1cccc(O)c1)c1ccccc1,1,103,3,-2,4
COc1ccc(-c2noc(CCCC(=O)O)n2)cc1,.,148,52*,6,3
COc1ccc(C(=O)Nc2ccc(N3CCOCC3)cc2)cc1OC,1.2,.,11,12,3
COc1ccc(S(=O)(=O)Nc2ccccc2C(F)(F)F)cc1,1,109,11,8,-7
CCc1ccc(-c2nc(CN3CCCC(C(=O)NCCc4ccc(OC)c(OC)c4)C3)c(C)o2)cc1 (configuration not stated),1.1,-23*,-1,10,4
COc1ccc(C(=O)n2nc(-c3ccccc3)nc2N)cc1OC,1.2,98,17,21,49*
COc1cc2[nH]c(=O)n(CCCCCC(=O)NCCCN3CCC(C)CC3)c(=O)c2cc1OC,1.1,124,6,7,.
Cc1ccc(C(=O)NCCn2cc(SCC(=O)Nc3cc(C)on3)c3ccccc32)cc1,1.6,72,47*,32*,-7
CC(=O)Nc1nc(C)c(C(C)=O)s1,1,.,.,.,.
O=C(Nc1ccc(N2CCOCC2)cc1)c1cnsn1,0.1,119,42*,-8,-1
c1ccc2c(c1)ncn2-c1ncnc2sc3c(c12)CCCC3,1.2,.,.,.,.
COc1cccc(Cn2nnc3c(=O)[nH]c(C4CCCN(C(=O)c5ccccc5Cl)C4)nc32)c1 (configuration not stated),1.2,80,18,16,1
Cc1cc(C(F)F)n2ncc(C(=O)NCc3ccccc3C(F)(F)F)c2n1,1,94,4,5,19*
CC1Cc2ccccc2N1CC(=O)NC(=O)NCc1ccco1 (configuration not stated),1.2,106,9,10,5
c1cc(-c2nnc3n2CCCCC3)ccn1,1.2,141,7,16,6
CCCCn1c(SCC(=O)Nc2cc(NC(=O)c3ccco3)ccc2C)nc2ccccc2c1=O,1.1,-16*,19,6,3
COc1cccc(C=Nc2cccnc2)c1O,1.1,87,46*,8,5
COCc1cc(C)nc(Nc2ccc(C)cc2C)c1C#N,1,9,0,15,1
SMILES,MT1-MMP txn act,Her2 expr inh,HEK293 NFkB inh,AP ELISA ortho,JNK3 inh
C=C(C)COc1ccc(-c2[nH]ncc2-c2ccc(OC)c(OC)c2)c(O)c1,1.1,16,58*,8,8
O=C(Nc1nc2n(n1)C(c1ccccc1)C=C(c1ccccc1)N2)c1ccco1 (configuration not stated),1.1,-23*,17,13,0
CC(=O)c1sc(Nc2ccccn2)nc1C,1.3,62,12,13,23*
COc1cc2c(cc1OC)CN(c1ccc(-c3ccccc3OC)nn1)CC2,0.8,-3.7*,2,45,-4
CCN(CC)c1nc(Nc2ccccc2)nc(Oc2ccc(=O)n(C)n2)n1,1,106,28,9,.
O=C(c1ccco1)n1c(=S)nc2ccccn21,1.5,45,-26,1,6
CCc1ccc(C(=O)N2CCN(c3ccc(F)cc3)CC2)s1,1.2,96,-2,1,2
Oc1ccccc1-c1cc(-c2ccco2)[nH]n1,2.1*,.,.,.,.
O=S1(=O)Nc2c(ccc3cccnc23)-c2ccccc21,.,-8.0*,6,-1,-4
[N-]=[N+]=CC(=O)CCCN1C(=O)c2ccccc2C1=O,1.1,101,9,14,-2
O=C(O)C1CCCCC1C(=O)NCc1ccccc1 (configuration not stated),2*,.,.,.,.
CCOc1ccccc1NC(=O)Cn1nnc(C(=O)Nc2ccc(C)cc2)c1N,1,107,24,26,-2
CCOC(=O)N1CCN(C(=O)Nc2ccc3oc(C)nc3c2)CC1,1,103,-12,0,-6
COC(=O)c1ccccc1NC(=O)C12CC3CC(C1)CC(n1cnc(Cl)n1)(C3)C2,1.1,.,.,.,.
N#Cc1c(-c2ccco2)cc(-c2ccccn2)nc1N,1.3,-1.2*,-9,-4,-2
C#CCOC(=O)c1ccccc1C(=O)OCC#C,1.1,-22*,1,2,0
CC1(C)CC(=O)C2=C(C1)OC1=C(C(=O)CC(C)(C)C1)C2c1ccc(O)cc1O,0.1,-0.6*,-2,12,0
CCCCOC(=O)Nc1ccc(C(C)C)cc1,2.2*,.,.,.,.
Cc1cccc(-n2ncc3c(NCc4cccs4)ncnc32)c1,1.8,90,-13,4,22*
O=C(Nc1ccc(F)cc1)NC1(C(=O)NCc2ccc3c(c2)OCO3)CCCCC1,1.2,.,.,.,.
CC(=NCc1ccco1)c1c(C)[nH]n(-c2nc3ccccc3s2)c1=O,0.9,95,-29,-18,20*
COc1cccc(Oc2cnc(N)nc2-c2ccc(OC)cc2O)c1,0.7,104,43*,6,0
Cc1csc(NC(=O)c2ccco2)n1,1.4,80,-1,15,7
Nc1c(C(=O)NCCN2CCOCC2)c2nc3ccccc3nc2n1-c1ccc2c(c1)OCO2,0.9,105,12,5,2
O=C1C(C=Nc2ccccc2O)=C(O)c2ccccc21,1.3,17,11,10,35*
CC(C)n1nc(C(=O)OCC(=O)c2c[nH]c3ccccc23)c2ccccc2c1=O,1.2,.,.,.,.
Cc1nc2sccn2c1-c1nc(-c2cc3ccccc3o2)cs1,1.3,94,6,15,6
COc1ccc(CCNC(=O)CSc2nc(N)c(C#N)c(-c3cccs3)c2C#N)cc1OC,1.1,1.8*,14,13,-1
C=C(C)COc1ccc(-c2n[nH]c(C)c2Oc2ccccc2OC)c(O)c1,1.2,-6.3*,0,-5,9
